Results: paper PMC8792322 (European journal of medicinal chemistry, 2021)

Experiments:
[1] = test system: PI3Kα, PI3Kβ, PI3Kγ, PI3Kδ; assay: PI3K isoform inhibition, statements spanning several isoforms; assay type: biochemical, human; details: compared to 6b
Outline: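 Purified human PI3Kα, β, γ and δ enzymes tested in a fluorescence-based Adapta TR-FRET lipid kinase assay, run as a contract service. Inhibitor range 0.1 nM – 10 μM. Data are the average of three experiments, each in duplicate, as mean ± SEM.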

PI3Kβ = PI3Kβ (Homo sapiens, UniProt P42338); assay: PI3Kβ lipid kinase inhibition, Adapta TR-FRET assay; assay type: biochemical; details: in comparison to ZSTK474
Sequence of PI3Kβ (P42338 whole entry): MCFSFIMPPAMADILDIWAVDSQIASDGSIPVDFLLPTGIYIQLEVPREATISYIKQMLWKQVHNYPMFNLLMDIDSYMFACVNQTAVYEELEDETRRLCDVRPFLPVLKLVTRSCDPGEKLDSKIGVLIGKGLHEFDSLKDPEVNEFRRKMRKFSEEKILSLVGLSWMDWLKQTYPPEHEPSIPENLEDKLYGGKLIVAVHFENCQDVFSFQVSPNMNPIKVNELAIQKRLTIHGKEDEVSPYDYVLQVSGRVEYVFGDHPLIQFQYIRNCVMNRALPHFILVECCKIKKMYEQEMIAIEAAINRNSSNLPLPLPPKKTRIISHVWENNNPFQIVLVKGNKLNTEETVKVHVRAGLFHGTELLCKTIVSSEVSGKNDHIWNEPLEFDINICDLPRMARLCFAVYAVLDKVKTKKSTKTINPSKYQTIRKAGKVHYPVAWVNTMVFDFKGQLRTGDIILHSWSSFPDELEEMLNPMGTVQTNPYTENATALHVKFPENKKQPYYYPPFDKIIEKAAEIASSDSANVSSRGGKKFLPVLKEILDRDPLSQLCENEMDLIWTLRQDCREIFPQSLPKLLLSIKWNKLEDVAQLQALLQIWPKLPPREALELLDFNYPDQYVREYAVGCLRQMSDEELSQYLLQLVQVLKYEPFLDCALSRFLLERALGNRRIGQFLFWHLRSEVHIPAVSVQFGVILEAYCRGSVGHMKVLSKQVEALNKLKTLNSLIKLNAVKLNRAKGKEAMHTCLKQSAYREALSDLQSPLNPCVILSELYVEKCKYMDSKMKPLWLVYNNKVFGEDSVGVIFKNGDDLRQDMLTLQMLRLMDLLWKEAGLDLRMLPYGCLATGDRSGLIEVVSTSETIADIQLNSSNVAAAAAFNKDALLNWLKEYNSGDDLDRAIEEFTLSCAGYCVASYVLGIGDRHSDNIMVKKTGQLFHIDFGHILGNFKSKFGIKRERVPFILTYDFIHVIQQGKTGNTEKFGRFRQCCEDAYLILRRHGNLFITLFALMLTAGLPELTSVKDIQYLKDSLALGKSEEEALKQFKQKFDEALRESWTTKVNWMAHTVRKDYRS
Sequence of PI3Kβ (P27986 whole entry partner): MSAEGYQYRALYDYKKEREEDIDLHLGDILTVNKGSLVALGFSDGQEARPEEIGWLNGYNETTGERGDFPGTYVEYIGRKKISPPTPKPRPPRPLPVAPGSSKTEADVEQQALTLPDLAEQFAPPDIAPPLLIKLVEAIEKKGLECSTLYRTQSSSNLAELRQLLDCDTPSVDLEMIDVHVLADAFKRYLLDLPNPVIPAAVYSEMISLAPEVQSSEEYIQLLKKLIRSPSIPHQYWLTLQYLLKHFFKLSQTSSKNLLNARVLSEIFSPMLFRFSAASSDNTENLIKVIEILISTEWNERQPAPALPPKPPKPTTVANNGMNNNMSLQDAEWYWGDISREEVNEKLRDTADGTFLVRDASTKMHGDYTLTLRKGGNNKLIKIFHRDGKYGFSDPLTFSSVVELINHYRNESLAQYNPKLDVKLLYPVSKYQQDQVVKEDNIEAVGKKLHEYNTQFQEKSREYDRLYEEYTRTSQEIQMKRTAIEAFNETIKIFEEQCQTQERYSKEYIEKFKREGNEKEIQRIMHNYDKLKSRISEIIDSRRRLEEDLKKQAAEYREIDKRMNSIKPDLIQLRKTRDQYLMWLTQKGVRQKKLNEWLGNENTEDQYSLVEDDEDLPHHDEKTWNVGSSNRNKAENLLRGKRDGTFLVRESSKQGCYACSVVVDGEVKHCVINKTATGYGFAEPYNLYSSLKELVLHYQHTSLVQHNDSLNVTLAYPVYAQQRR

PI3Kδ = PI3Kδ (Homo sapiens, UniProt O00329); assay: PI3Kδ lipid kinase inhibition, Adapta TR-FRET assay; assay type: biochemical; details: in comparison to ZSTK474
Sequence of PI3Kδ (O00329 whole entry): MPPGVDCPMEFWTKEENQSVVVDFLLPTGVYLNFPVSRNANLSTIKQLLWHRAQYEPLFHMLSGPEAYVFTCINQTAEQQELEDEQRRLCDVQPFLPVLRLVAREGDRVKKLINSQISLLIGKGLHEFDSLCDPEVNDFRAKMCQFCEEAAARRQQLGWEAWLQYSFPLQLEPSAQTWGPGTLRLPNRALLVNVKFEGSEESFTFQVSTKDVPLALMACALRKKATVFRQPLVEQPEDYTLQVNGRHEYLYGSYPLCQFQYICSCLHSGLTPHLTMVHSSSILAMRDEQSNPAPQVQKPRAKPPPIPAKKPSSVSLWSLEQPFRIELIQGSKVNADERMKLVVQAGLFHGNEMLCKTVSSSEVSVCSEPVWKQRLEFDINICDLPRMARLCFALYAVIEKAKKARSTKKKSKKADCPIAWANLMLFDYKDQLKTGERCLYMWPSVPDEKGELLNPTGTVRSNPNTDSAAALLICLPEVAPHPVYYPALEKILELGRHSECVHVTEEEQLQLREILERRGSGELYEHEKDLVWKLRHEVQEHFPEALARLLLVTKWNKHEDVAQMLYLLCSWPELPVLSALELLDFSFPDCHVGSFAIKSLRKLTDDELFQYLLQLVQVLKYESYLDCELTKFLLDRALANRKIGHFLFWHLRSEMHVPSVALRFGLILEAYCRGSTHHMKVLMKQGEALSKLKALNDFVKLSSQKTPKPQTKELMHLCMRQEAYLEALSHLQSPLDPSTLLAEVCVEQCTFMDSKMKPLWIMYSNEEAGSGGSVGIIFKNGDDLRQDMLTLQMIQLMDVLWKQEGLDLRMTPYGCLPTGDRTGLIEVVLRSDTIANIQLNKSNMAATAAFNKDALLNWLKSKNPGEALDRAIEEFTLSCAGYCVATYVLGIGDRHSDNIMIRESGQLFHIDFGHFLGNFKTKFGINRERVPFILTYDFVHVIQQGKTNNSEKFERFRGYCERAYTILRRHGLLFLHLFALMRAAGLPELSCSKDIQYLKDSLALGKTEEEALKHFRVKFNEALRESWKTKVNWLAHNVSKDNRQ
Sequence of PI3Kδ (P27986 whole entry partner): as the sequence (P27986 whole entry partner) above

PI3Kγ = PI3Kγ (Homo sapiens, UniProt P48736); assay: PI3Kγ lipid kinase inhibition, Adapta TR-FRET assay; assay type: biochemical; details: in comparison to ZSTK474
Sequence of PI3Kγ (P48736 whole entry): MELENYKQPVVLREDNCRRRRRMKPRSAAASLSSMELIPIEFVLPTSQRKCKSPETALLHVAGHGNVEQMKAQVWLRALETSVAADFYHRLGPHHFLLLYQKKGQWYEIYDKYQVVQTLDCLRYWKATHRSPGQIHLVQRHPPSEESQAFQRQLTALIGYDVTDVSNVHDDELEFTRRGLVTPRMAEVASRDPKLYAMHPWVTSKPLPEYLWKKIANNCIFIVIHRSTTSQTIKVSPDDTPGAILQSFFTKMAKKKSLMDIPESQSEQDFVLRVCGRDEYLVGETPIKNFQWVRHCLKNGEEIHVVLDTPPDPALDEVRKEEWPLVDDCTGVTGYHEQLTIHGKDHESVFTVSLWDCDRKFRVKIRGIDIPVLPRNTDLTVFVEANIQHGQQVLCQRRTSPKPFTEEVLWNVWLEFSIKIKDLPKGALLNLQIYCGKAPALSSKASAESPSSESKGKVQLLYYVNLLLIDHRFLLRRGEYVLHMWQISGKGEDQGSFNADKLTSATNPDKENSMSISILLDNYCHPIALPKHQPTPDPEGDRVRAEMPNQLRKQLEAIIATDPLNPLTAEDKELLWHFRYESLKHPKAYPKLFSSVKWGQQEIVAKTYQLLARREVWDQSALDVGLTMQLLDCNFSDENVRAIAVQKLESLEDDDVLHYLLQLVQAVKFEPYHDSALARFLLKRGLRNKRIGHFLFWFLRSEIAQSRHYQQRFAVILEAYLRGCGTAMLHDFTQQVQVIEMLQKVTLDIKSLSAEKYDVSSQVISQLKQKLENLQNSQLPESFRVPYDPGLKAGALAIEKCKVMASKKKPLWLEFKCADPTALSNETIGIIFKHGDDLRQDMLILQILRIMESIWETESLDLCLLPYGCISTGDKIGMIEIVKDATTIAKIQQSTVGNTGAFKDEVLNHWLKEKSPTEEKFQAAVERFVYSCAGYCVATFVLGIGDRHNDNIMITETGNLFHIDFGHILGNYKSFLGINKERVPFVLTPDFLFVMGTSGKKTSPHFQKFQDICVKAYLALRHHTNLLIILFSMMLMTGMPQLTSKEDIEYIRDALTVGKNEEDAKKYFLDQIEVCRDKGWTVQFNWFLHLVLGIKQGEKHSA

[2] = test system: A375 melanoma, D54 glioblastoma and SET-2 leukemia tumor cell lines; assay: CellTiter-Fluor cell viability assay; assay type: cell-based; details: Homo sapiens, 72 h, read-out: anti-proliferative activity IC50
Outline: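 Human A375, D54 (DMEM or RPMI, 10% FBS) and SET-2 (20% FBS) cells at 37 °C, 5% CO2; 500–1,000 cells/well seeded and left 24 h, then test compound added at 0.1–20 μM final for 72 h. Read by CellTiter-Fluor fluorescence, with a reference PI3K inhibitor as positive control. Three experiments in duplicate wells; IC50 from curve fit, mean ± SEM.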

[3] = test system: phosphorylation of ERK1/2 (T202/Y204); assay: Western blot quantification of pERK1/2 in tumor-derived cell lines; assay type: cell-based; details: Homo sapiens, 0.5 h, read-out: inhibition of pERK phosphorylation
Outline: (§1)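 A375 and D54 cells (DMEM, 10% FBS) and SET-2 cells (RPMI, 20% FBS) treated 30 min with 10 μM test compound. PDGF 50 ng/ml added for A375 and D54 only. Cells lysed 20 min on ice in RIPA with protease/phosphatase inhibitors, then SDS-PAGE/PVDF blots probed for pAKT S473, pERK1/2 T202/Y204, total AKT and total ERK1/2, with chemiluminescent detection. Background-subtracted phospho densities normalised to total protein, relative to control. Three experiments; mean ± SEM.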

[4] = test system: phosphorylation of AKT (S473); assay: Western blot quantification of pAKT in tumor-derived cell lines; assay type: cell-based; details: Homo sapiens, 0.5 h, read-out: inhibition of pAKT phosphorylation
Outline: as §1

[5] = In vivo tissue levels and metabolic profile by LC-MS/MS; design: species or system mouse; details: mice, oral 325 mg/kg, approximately 4 h
Outline: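 Mice (n=4 per compound) dosed orally at 325 mg/kg; blood, spleen and bone marrow taken about 4 h later. Tissue extracted by shaking or bead homogenisation and spun at 10,000 × g. Analysed by C18 UPLC (0.1% formic acid water/acetonitrile, 0.6 mL/min) with MRM LC-MS/MS. Internal-standard calibration used 1/X weighting over 0.02–160 ng/mL. Synthesized metabolite standards confirmed identities; levels given as ng/g.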

JAK2V617F MF mouse model = assay: Therapy study in JAK2V617F myelofibrosis mouse model; assay type: in vivo; details: 325 mg/kg daily p.o., 4 days
Outline: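 JAK2V617F fl/− × Mx1-Cre donor bone marrow mixed with WT C57BL/6 marrow (1:9, WT:mutant). Five million cells transplanted into lethally irradiated C57BL/6 females, with polyI:C given twice 2 weeks after transplant. Spleen volume by 7T MRI (2D multi-slice FLASH, TR/TE 600/8 ms, 40 slices of 0.4 mm) at days 0 and 4, summing pixel areas × slice thickness. Spleens weighed after 5 days of treatment. n=5 vehicle, n=4 treated; mean ± s.d.; Welch's t-test.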

[6] = test system: phosphorylated ERK1/2 and AKT in spleens of JAK2V617F MF mice; assay: pAKT and pERK1/2 in spleens of treated MF mice; assay type: in vivo, mouse; details: 325 mg/kg daily p.o., 5 days, vs vehicle
Outline: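 JAK2V617F myelofibrosis mice received test compound orally for 5 days, and spleens were taken after sacrifice. For blots, tissue was homogenised in RIPA and 30 μg protein (by BCA) run by SDS-PAGE. Blots were probed for pERK1/2 and pAKT with β-actin as loading control, 2 animals per group. Flow cytometry: isolated cells stained intracellularly with APC anti-pERK1/2 (pT202/pY204) and anti-pAKT (pS473); mean fluorescence intensity reported.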

[7] = test system: PI3Kα, PI3Kβ, PI3Kγ, PI3Kδ; details: compared to ZSTK474; cited from earlier work

With COCCN(CCO)c1nc(N2CCOCC2)nc(-n2c(C(F)F)nc3ccccc32)n1 [Compound 6d, 2-((4-(2-(difluoromethyl)-1H-benzo[d]imidazol-1-yl)-6-morpholino-1,3,5-triazin-2-yl)(2-methoxyethyl)amino)ethan-1-ol] the “fold lower potency towards PI3Kβ and PI3Kγ” value [1] was 2 fold.

In the case of COCCNc1nc(N2CCOCC2)nc(-n2c(C(F)F)nc3ccccc32)n1 [Compound 6c, 4-(2-(difluoromethyl)-1H-benzo[d]imidazol-1-yl)-N-(2-methoxyethyl)-6-morpholino-1,3,5-triazin-2-amine], the “fold decrease in PI3Kβ inhibition” value (PI3Kβ) is reported as 14 fold.

With OCCN(CCO)c1nc(N2CCOCC2)nc(-n2c(C(F)F)nc3ccccc32)n1 [Compound 6b, 2,2’-((4-(2-(difluoromethyl)-1H-benzo[d]imidazol-1-yl)-6-morpholino-1,3,5-triazin-2-yl)azanediyl)bis(ethan-1-ol)] the “fold decrease in PI3Kβ inhibition” value (PI3Kβ) was 5 fold and the “fold decrease in PI3Kδ inhibition” value (PI3Kδ) was 2.5 fold.

With OCCNc1nc(N2CCOCC2)nc(-n2c(C(F)F)nc3ccccc32)n1 [Compound 6a, 2-((4-(2-(difluoromethyl)-1H-benzo[d]imidazol-1-yl)-6-morpholino-1,3,5-triazin-2-yl)amino)ethan-1-ol] the “fold decrease in PI3Kβ inhibition” value (PI3Kβ) was 5 fold, the “fold lowered potency towards PI3Kγ” value (PI3Kγ) was 2.5 fold and the “fold decrease in PI3Kδ inhibition” value (PI3Kδ) was 2.5 fold.

O=C(NOCCOCCOCCOCCN(CCO)c1nc(N2CCOCC2)nc(-n2c(C(F)F)nc3ccccc32)n1)c1ccc(F)c(F)c1Nc1ccc(I)cc1F [Compound 6s, N-((3-(4-(2-(difluoromethyl)-1H-benzo[d]imidazol-1-yl)-6-morpholino-1,3,5-triazin-2-yl)-1-hydroxy-6,9,12-trioxa-3-azatetradecan-14-yl)oxy)-3,4-difluoro-2-((2-fluoro-4-iodophenyl)amino)benzamide] showed an IC50 [2] of 7 to 9.9 µM, an inhibition at 10 µM [3] of 87 to 96% and an inhibition at 10 µM [4] of 55 to 71%. The “in vivo metabolites identified” value [5] was “MV5–46 (6o), which is then further metabolized to MV5–32 (6b) and MV4–187 (6a)”, the “spleen volume by MRI compared with vehicle” value (JAK2V617F MF mouse model) was “significantly reduced” and the “phosphorylated ERK1/2 and AKT levels in spleen” value [6] was “significantly reduced”.

Compound O=C(NOCCOCCOCCOCCNc1nc(N2CCOCC2)nc(-n2c(C(F)F)nc3ccccc32)n1)c1ccc(F)c(F)c1Nc1ccc(I)cc1F [Compound 6r, N-(2-(2-(2-(2-((4-(2-(difluoromethyl)-1H-benzo[d]imidazol-1-yl)-6-morpholino-1,3,5-triazin-2-yl)amino)ethoxy)ethoxy)ethoxy)ethoxy)-3,4-difluoro-2-((2-fluoro-4-iodophenyl)amino)benzamide] has an IC50 [2] of 10.7 to 17.3 µM, an inhibition at 10 µM [3] of 66 to 85% and an inhibition at 10 µM [4] of 22 to 29%. The “in vivo metabolites identified” value [5] was “MV-187 (6a) and PD0316684 and MV4–6”, the “spleen volume by MRI compared with vehicle” value (JAK2V617F MF mouse model) was “significantly reduced” and the “phosphorylated ERK1/2 and AKT levels in spleen” value [6] was “significantly reduced”.

For FC(F)c1nc2ccccc2n1-c1nc(N2CCNCC2)nc(N2CCOCC2)n1 [Compound 2a], the “fold reduction in PI3Kα and PI3Kδ inhibition” value [7] is given as 36 fold and the “fold reduction in PI3Kβ and PI3Kγ inhibition” value [7] is given as greater than 70 fold.
